Measured values reported in the RNAGym collection of RNA variant scans (doi:10.1126/science.aae0568).
Fewer inactive variants are shown than the library holds.

B1: tRNA (parent)
chain: GUUCCGUUGGCGUAAUGGUAACGCGUCUCCCUCCUAAGGAGAAGACUGCGGGUUCGAGUCCCGUACGGAACG

Variants of: B1
Experiment: yeast fitness relative to wild type (ratio to wild type); higher = fitter; tRNA-Arg(CCU), competitive growth, 37 C, YPD
Summary of the method: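 Genotype frequency changes were the basis for Darwinian fitness relative to wild type. The frequencies came from 100-nucleotide paired-end sequencing of gene amplicons from the start population and each end population of pooled yeast strains with tRNA-Arg(CCU) gene variants at the native locus. Competition ran in YPD at 37°C for 24 hours in six replicates, genotypes needed ≥ 100 starting reads, and estimates < 0.5 were set to 0.5.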

Variant	yeast fitness
GUUCCGUUGGCGUAAUGGUAACGGGUCUCCCUCCUAAGGAGAAGACUGCGGGUUAGAGUCCCGUUCGGAACG [C24G C55A A65U]	≤ 0.5
GUUCCGCUGGCGUAAUGGUAACGCGUCUCCCUCCUGAGGAGAUGACUGCGGGUUCGAGUCCCGUACGGAACG [U7C A36G A43U]	0.535
GUUCCGAUGGCGUAAUGGUAACGCGCCUCCCUCCUAAGGGGAUGACUGAGGGUUCGAGUCCCGUACGGAACG [U7A U26C A40G A43U C49A]	0.622
GUUCCGUUGCCGUAAUGGUAACGCGUCUCCCUCCUAAGGAGAAGACUGCGGGUUCGAGUCGCGUACGGAACG [G10C C61G]	0.656
GUUCCGUUGGCGUAAUGGUAACGCGUCUCCCUCCUAAGGAGAAGACUACGCGUUCGAGUACCGCACGGAACG [G48A G51C C60A U64C]	0.853
GUUCCGUUGGCGUAAUGGUAACGCGUCUGCCUCCUAGGGAGAAGACUGCGGGUUCGAGUUCCGUACGGCACG [C29G A37G C60U A69C]	≤ 0.5
GUUCCGUUGGCGUAAUGGUACCACGUCUCCCUCCUACGGAGAAGACUGCGGGUCCGAGUCCCGUGCGGAACG [A21C G23A A37C U54C A65G]	≤ 0.5
GUUCCGUUGGCGCAAUGGUAACGCGUCUCCCUCCUAAGGAGAAGACUGCGGGUUCGAGUACCGUACGGAGCG [U13C C60A A70G]	0.588
GUACCGUUGGCAUAAUGGUAACGCGUCUCCCUCCUAAGGAGAAGAGUGCGGGUUCGAGUCCCGUACGGAACG [U3A G12A C46G]	0.657
GUUGCGUUGGCGUAAUGGUAACGCGUCUCCCUCCCAAGAAGAAGACUGCGGGUUCGAGUCCAGUACGGAACG [C4G U35C G39A C62A]	0.511
GUUCCGUUGGCGUAAUGGUAACGCGUCUCCCUCCUAAGGAGAAGGCUGGGGGUUCGAGUCCCGUACGGAACG [A45G C49G]	0.712
GUUCCGUUGGCGUAAUGGUACCGCGUCUCCCUCCAAAGGAGAAGACUGCCGGUUCGAGUCCCGUACGGCACG [A21C U35A G50C A69C]	≤ 0.5
GUUCCGUUGGCGUAAUGGUAACGCGUUUCCCUCCUAAGGAGAAGACUGCGAGUUCGAGACCCGUACGGAACG [C27U G51A U59A]	0.568
GUUUCGUUGGCGUAAUGGUAACGCGUCUCCCUCCUAAGGAGAAGACUGCGGGUUCGAGUCCCGUUCGGAACG [C4U A65U]	1.04
GUUCCGUUGGCGUAAUGGUAACGCGUCUCCUUCCUAAGGAGAAGACUGCGGGUUCGCAUCCCGUACGGGACG [C31U A57C G58A A69G]	0.554
GUUCCGUUGCCGUAAUGGUAACGCGUCUCCCUCCUAAGGAGAAGACUGCGGGUUCGAGUACCGUACGGAACG [G10C C60A]	0.583
GUUCCGUUGGCGUAAUGGUAACGCGUCUACCUCCUAAGGAGAAGACUGCGGGUUUGAGUCCCGUACGGAACG [C29A C55U]	0.603
GUUCCGUUGGCGUAAUGGUUACGCGUCUCCCUCCCAAGGAGAAGACUGCGGGUUCGAGACCCGUACGGAACG [A20U U35C U59A]	≤ 0.5
GUUCCGUUGGCGUAAUGGUAACGCGUUUCCCUCCUAAGAAGAAGAUUGCGGGUUCGAGUCCCGUACGGAACG [C27U G39A C46U]	0.918

Variant	yeast fitness
GCUCCGUUGGCGUAAUGGCAACGCGUCUCCCUCCUAAGGAGAAGACUGCGGGUUCGAGUCCCGUACGGCACG [U2C U19C A69C]	0.708
GUUCCGUUGGCGUAAUGGUUACGCGUCUCCCUCCUGAGGAGAAGACUGCGGGUUCGAGUCCCGUACGGAACG [A20U A36G]	0.766
GUUACGUUGGUGUAAUGAUAACGCGUCUCCCUCCUAAGGAGAAGACUGCGGGUUCGAGUCCCGUCCGGAACG [C4A C11U G18A A65C]	0.505
GUUCCGUUGGCGUAAUGGUAACGUGCCUCCCUCCUAAGGAGAAGACUGCGGGUUCGAGUCCCGUACGAAACG [C24U U26C G68A]	0.566
GUUCCGUUGGCCUAAUGGUAAGACGUCUCCCUCCUACGGAGACGACUGCGGGUUCGAGUCCCGUUCGGAACG [G12C C22G G23A A37C A43C A65U]	≤ 0.5
GUUCGGUUGGCGUAAUGGUAACGCGUCUCCCUCCUUAGGAGAAGACUGCGGGUUCGAGUCCUGUACGGAACG [C5G A36U C62U]	≤ 0.5
GUUGCGAUCGCGUAAUCGUAACGCGUCUCCCUCCUAAGGAGAAGACUACGGGUUCGAGUCCCGUACGGAACG [C4G U7A G9C G17C G48A]	≤ 0.5
GUUCCGUUGGCGUAACGGUAACGCGUUUCCCUCCUAAGGAGAAGACUGCGGGUUCGAGUCCCGUACGGAACG [U16C C27U]	1.02
GUCGCGUUGGCCUAAUGGUAACGCGUCUCCCUCCUAAGGAGAACACUGCGGGUUCGUGUCCCGUACGGAACG [U3C C4G G12C G44C A57U]	≤ 0.5
GUUGCGUUGGCGUAAUGCUAACGCGUCUCCCUCCUAAGGAGAAGACUGCGGGUUCGUGUCCCGUACGGAACG [C4G G18C A57U]	≤ 0.5
GGUCCGUUGGCGUAAUGGUAACGCGUCUCCCUCCUAAGGAGAAGACUGCGGGUUCGAGUCCCGUACGUAACG [U2G G68U]	0.835
GUUCCGUUGGCGUAAUGGUAACGCGUCUCCCUCCCAAGGAGAAGACUGCGGGUUCGAGUCCCGUGUGGAACG [U35C A65G C66U]	0.675
GUUCCGUUGGCGUAAUGGUAACGCGUCUCCCUCCAAAGGAGAAGACUGCGGGCUCGCGUCCCGUACGGAACG [U35A U53C A57C]	≤ 0.5
GUUCCGUUGGCGAAAAGGUAACGGGUCUCCCUGCUAAGGAGAAGACUGCGGGUUCGAGUCCGGUACGGAACG [U13A U16A C24G C33G C62G]	≤ 0.5
GUUCCGUUGGUGUAAUGGUACCGCGUCUCCCUCCUAAGGAGGAGACUGCGGGUUCGAGUCCCGUACGGCGCG [C11U A21C A42G A69C A70G]	0.563
GUUUCGUUGGCGUAAUGGUAACGCGUCUCCCUCCUAAGGAGCAGGCUGUGGGUUCGAGUCCCGUAAGGAACG [C4U A42C A45G C49U C66A]	≤ 0.5
GUUCCGUUGGCGUAAUGGUAACGCGUCUCCCUCCUAAGGAGGAGACUGCGGGUCCGAGUCCCGUUCGGAACG [A42G U54C A65U]	≤ 0.5
GUUCCGUUGGCGUAAUGGUAACGCGUCUCCCUCGUAAGGAGAAGACUGCGGGUUCGAGUUCCGUACGGAACG [C34G C60U]	0.536
GUUCCGUUGGCGUACUGGUAACCCGUCUCCAUCCUAAGGAGAAGACUGCGGGUUCGAGUCCCGUACGGAACG [A15C G23C C31A]	≤ 0.5
